In ChEMBL document CHEMBL5244203, “Thiadiazolodiazepine analogues as a new class of neuromuscular blocking agents: Synthesis, biological evaluation and molecular modeling study” (Eur J Med Chem, 2017):
Activity calls are given as the source filed them. The rule behind the calls is not given here.

Columns and labels:
Rattus norvegicus [1] = assay: Reversal of neuromuscular blocking activity against electrically induced twitches in Wistar rat tibialis muscle at 100 mg/kg, ip in presence of physostigmine relative to control; format: functional
Rattus norvegicus [2] = assay: Neuromuscular blocking activity in Wistar rat tibialis muscle assessed as reduction in electrically-induced twitches by measuring time required for 50% blockage at 100 mg/kg, ip; format: functional
Method in brief: (§1)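 Male Wistar rats (250 g, N = 4-8 per group) anaesthetized with urethane (25% in water, 1.25 g/kg i.p.). Tracheal cannula with artificial room-air ventilation at 90 breaths/min, 20 c.c./kg. Rectal temperature held at 37 ± 1 °C. Tibialis twitch tension is expressed as % of pre-drug amplitude. Drug is given i.p. in DMSO or water, 1-100 mg/kg; ED50 and 90%-depression dose derived; mean ± S.E.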

Rattus norvegicus [3] = assay: Neuromuscular blocking activity in Wistar rat tibialis muscle assessed as reduction in tetanus stimulated muscle twitches at 100 mg/kg, ip; format: functional, organism-based
Method in brief: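 Male Wistar rats (250 g, N = 4-8 per group) anaesthetised with urethane (1.25 g/kg i.p.), tracheally cannulated and ventilated with room air at 90 breaths/min. Tibialis twitch tension recorded with body temperature kept at 37 ± 1 °C. Tetanus given at 30 Hz for 5-10 s. Drug given i.p. in DMSO or water at 1-100 mg/kg. Twitches expressed as % of pre-drug amplitude.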

Rattus norvegicus [4] = assay: Neuromuscular blocking activity in ip dosed Wistar rat tibialis muscle assessed as reduction in electrically-induced twitches; format: functional; method in brief: as §1
Gallus gallus [5] = assay: Neuromuscular blocking activity in chicks assessed as induction of flaccid paralysis by measuring time of onset of muscle relaxation at 0.15 mmol/Kg, ip administered as single dose; format: functional
Method in brief: (§2)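 4-day-old chicks (50 g) receive a single submaximal dose i.p., taken from the rat twitch study (0.15 mmol/kg). The type of paralysis, flaccid or spastic, is noted. The onset of head drop and of complete paralysis is timed after administration. Atracurium and succinylcholine serve as positive controls.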

Rattus norvegicus [6] = assay: Reversal of neuromuscular blocking activity in Wistar rat tibialis muscle assessed as time of onset of reversal at 100 mg/kg, ip in presence of physostigmine; format: functional
Gallus gallus [7] = assay: Neuromuscular blocking activity in chicks assessed as induction of flaccid paralysis by measuring time of onset of head drop at 0.15 mmol/Kg, ip administered as single dose; format: functional; method in brief: as §2
Rattus norvegicus [8] = assay: Neuromuscular blocking activity in Wistar rat tibialis muscle assessed as reduction in electrically-induced twitches by measuring time required for 90% blockage at 100 mg/kg, ip; format: functional; method in brief: as §1
Gallus gallus [9] = assay: Neuromuscular blocking activity in ip dosed chicks assessed as induction of flaccid paralysis; format: functional; method in brief: as §2
Rattus norvegicus [10] = assay: Neuromuscular blocking activity in against electrically-induced twitches in Wistar rat tibialis muscle assessed as time duration of muscle block at 100 mg/kg, ip; format: functional; method in brief: as §1
Rattus norvegicus [11] = assay: Neuromuscular blocking activity in Wistar rat tibialis muscle assessed as reduction in electrically-induced twitches by measuring time of onset at 100 mg/kg, ip; format: functional; method in brief: as §1
[12] = Toxicity in ip dosed mouse measured for 72 hrs; format: organism-based; settings: in vivo
Method in brief: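 Male mice, grouped, given i.p. doses of 0.1-5 mmol/kg. Observed continuously for 6 h, then kept under observation for 72 h, with behavioural changes and deaths recorded. Percentage death per dose converted to probits to derive the LD50.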

Gallus gallus [13] = assay: Neuromuscular blocking activity in chicks assessed as induction of spastic paralysis by measuring time of onset of muscle relaxation at 0.15 mmol/Kg, ip administered as single dose; format: functional; method in brief: as §2
Rattus norvegicus [14] = assay: Neuromuscular blocking activity in Wistar rat tibialis muscle assessed as reduction in electrically induced twitches at 100 mg/kg, ip in presence of physostigmine; format: functional, organism-based
Gallus gallus [15] = assay: Neuromuscular blocking activity in ip dosed chicks assessed as induction of spastic paralysis; format: functional; method in brief: as §2

SMILES	Activity (Rattus norvegicus [1]) [%]	Time (Rattus norvegicus [2]) [min]	Activity (Rattus norvegicus [3])	ED50 (Rattus norvegicus [4]) [µmol/kg]	Time (Gallus gallus [5]) [min]	Time (Rattus norvegicus [6]) [min]	Time (Gallus gallus [7]) [min]	Time (Rattus norvegicus [8]) [min]	ED50 (Gallus gallus [9]) [µmol/kg]	Time (Rattus norvegicus [10]) [min]	Time (Rattus norvegicus [11]) [min]	LD50 at 72 h [12] [mg/kg]	Time (Gallus gallus [13]) [min]	Activity (Rattus norvegicus [14])	ED50 (Gallus gallus [15]) [µmol/kg]
COc1ccc(CC2c3cc(OC)c(OC)cc3CC[N+]2(C)CCC(=O)OCCCCCOC(=O)CC[N+]2(C)CCc3cc(OC)c(OC)cc3C2Cc2ccc(OC)c(OC)c2)cc1OC.O=S(=O)([O-])c1ccccc1.O=S(=O)([O-])c1ccccc1 (configuration not stated) [ATRACURIUM BESYLATE]	100	8	Active	16	10	2	5	12	16	30	5				
O=C1CCCN2N=C(c3ccc(Br)cc3)SC2=N1	100	7	Active	150	1	1	0.25	10	150	70	3	195			
C[N+](C)(C)CCOC(=O)CCC(=O)OCC[N+](C)(C)C.[Cl-].[Cl-] [SUCCINYLCHOLINE CHLORIDE]		3	inactive	30				5		20	2		0.5	inactive	30
O=C1CCCN2N=C(c3ccc(F)cc3)SC2=N1		18	Active	360	15		11	28	300	110	10			inactive	
